High-throughput results deposited in PubChem BioAssay by several laboratories.
Shown are actives, neighbours in structure and some others; about 2% of the full set was active somewhere.
ABCB6 inh 2: blocks the human ABCB6 transporter; Q9NP58; K562-ABCB6 porphyrin accumulation, flow cytometry, 1 h; active compounds read low; fluorescence ratio to DMSO, % at 10 µM; hit rate 0.19% among 360,000;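 active = fluorescence ratio to DMSO below 75%, the collection mean minus 3 SD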;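 also: signal is porphyrin accumulated inside mitochondria; 100% equals median channel fluorescence of DMSO control wells; lower ratio means ABCB6 inhibition with less porphyrin fluorescence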
Exocytosis inh: blocks lytic granule exocytosis. TALL-104 LAMP-1 surface exposure, flow cytometry; cells stimulated with thapsigargin and PMA. inhibition, % at 10 µM. hit rate 0.66% among 360,000;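 active = inhibition above about 55%, limit read from the data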
MT1-MMP act inh: blocks activation of human MT1-MMP. HT1080 RFP-PRO-GFP cells, GFP/RFP ratio fluorescence, overnight; percent of plate control window, DMSO zero. GFP/RFP ratio change, % at 20 µM. hit rate 0.061% among 360,000. AID 651647;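 active = GFP/RFP ratio change of at least 30% with cell ATP level not reduced by more than half and red fluorescence within 50% of control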
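Assay system – RFP-PRO-GFP reporter HT1080 cells · Compound dosing – single dose of 20 µM compound, 1% DMSO final · Incubation – overnight compound exposure at 37 °C · Measure – GFP/RFP fluorescence ratio · Benchmarks – DMSO wells and RFP-L50D-GFP cells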
DAGLB inh: diacylglycerol lipase beta (human) inhibition; AID 504411; Q8NCG7; HEK293T DAGLB membrane lysate, EnzChek fluorogenic substrate; hit rate 0.059% among 340,000; inhibition, % at 5.17 µM; in the data active = inhibition above about 34%;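 also: 0% = enzyme with vehicle and 100% = wells lacking enzyme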
Target sequence (Q8NCG7 whole entry, looked up): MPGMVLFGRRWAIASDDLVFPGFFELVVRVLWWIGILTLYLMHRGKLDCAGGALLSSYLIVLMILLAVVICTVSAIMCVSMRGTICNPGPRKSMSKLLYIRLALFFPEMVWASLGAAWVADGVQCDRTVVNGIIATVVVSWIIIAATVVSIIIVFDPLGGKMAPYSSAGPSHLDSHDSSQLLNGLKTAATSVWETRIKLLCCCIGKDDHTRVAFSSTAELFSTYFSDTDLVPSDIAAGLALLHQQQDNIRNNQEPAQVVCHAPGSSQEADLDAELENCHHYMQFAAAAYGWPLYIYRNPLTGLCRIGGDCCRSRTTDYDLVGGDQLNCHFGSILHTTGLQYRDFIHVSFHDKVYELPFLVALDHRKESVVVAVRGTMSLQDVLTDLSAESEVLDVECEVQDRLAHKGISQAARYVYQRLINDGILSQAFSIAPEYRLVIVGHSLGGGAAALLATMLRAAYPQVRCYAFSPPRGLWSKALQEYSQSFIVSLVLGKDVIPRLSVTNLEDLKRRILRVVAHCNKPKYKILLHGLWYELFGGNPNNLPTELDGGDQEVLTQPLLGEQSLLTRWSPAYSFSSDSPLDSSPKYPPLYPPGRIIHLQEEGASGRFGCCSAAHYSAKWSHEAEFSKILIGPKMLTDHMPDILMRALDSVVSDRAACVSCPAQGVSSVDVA
FGF22 binding-1: binders of recombinant human FGF22 by thermal shift; AID 651658; hit rate 1.5% among 340,000; SYPRO orange fluorescence; percent of sucrose octasulfate shift, DMSO zero; Q9HCT0; activity (Tm shift, normalised), % at 9.99 µM;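 active = mean Tm shift, scaled 0 neutral to 100 positive control, at about 1.3% or above, every replicate too, limit read from the data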
VLA-4 inh: inhibition in a human VLA-4 binding assay; VLA-4 expressing cells, ligand binding flow cytometry; P13612; AID 2557; hit rate 0.2% among 330,000; inhibition, % (about 7 µM as worked out from the volumes in the protocol); in the data active = inhibition above about 50%
FGF22 binding-2: binders of human FGF22 by thermal shift. hit rate 2% among 1,000. recombinant FGF22 thermal shift, SYPRO orange fluorescence. thermal shift activity, °C (ΔTm) at 38 µM. shares compounds with FGF22 binding-1;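 active = fitted rise in melting shift crosses a set limit at or below the top valid dose tested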
FGF22 TSA DP: binders of human FGF22 by thermal shift | AID 743017 | Thermal shift assay, SYPRO orange, melting temperature shift | shares compounds with FGF22 binding-1 | Tm shift (activity), % at 38 µM | 50 tested, under 10 active;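 active = compounds whose fitted dose curve of melting temperature shift rises past a set threshold within the tested doses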
TSA no protein: compound-only SYPRO artifact for FGF22 binders; AC50, µM (top dose mostly 38 µM); shares compounds with FGF22 binding-1; compound-only SYPRO orange thermal shift counter-screen, no protein; hit rate 2% among 1,000;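 active = rising signal whose fitted curve reaches the 0.54 level within the top valid dose, showing a melting point, actives reach about 13 µM in these data; inactive = the rest, including activity in the opposite direction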; also: value is where the raw curve crosses a fixed level and not half-maximal
The depositor's hits bear a star; i = inactive; / = no result shown; [ ] = dose if it differs, or a comment.

SMILES | ABCB6 inh 2 | Exocytosis inh | MT1-MMP act inh | DAGLB inh | FGF22 binding-1 | VLA-4 inh | FGF22 binding-2 | TSA no protein | others
COCC#Cc1cnc2c(c1)C(=O)N([C@H](C)CO)C[C@H](C)[C@H](CN(C)C(=O)c1cnccn1)O2 | / | / | / | / | 3.2* | / | 0.075 | i
CO[C@H]1CN(C)C(=O)c2ccc(NS(=O)(=O)c3ccc(Cl)cc3)cc2OC[C@@H](C)N(C(=O)NC(C)C)C[C@H]1C | / | / | / | / | 36* | / | -0.001[42 µM] | i
N#C[C@H]1[C@@H](c2ccc(C#CCC3CCCC3)cc2)[C@H](CO)N1C(=O)CN1CCOCC1 | / | / | / | / | 19* | / | 0.21[42 µM] | i
CC(=O)Nc1ccc(NC(=O)Nc2ccccc2)cc1 | 101 | 0 | 2 | 0 | 1.8* | 2 | 0.19 | i | FGF22 TSA DP=0
C[C@H]1CN([C@@H](C)CO)C(=O)c2cc(NS(=O)(=O)c3ccc(Cl)cc3)ccc2O[C@@H]1CN(C)C(=O)Nc1ccc2c(c1)OCO2 | / | / | / | / | 2.5* | / | 0.11[42 µM] | i
COc1ccc(NC(=O)N2C[C@@H](O)COC[C@@H]3O[C@H](CC(=O)NCc4ccccc4OC)CC[C@H]32)cc1 | / | / | / | / | 0 | / | / | /
O=C(NCC[C@@H]1CC[C@H](NC(=O)C2CCOCC2)[C@H](CO)O1)Nc1ccc(Cl)cc1 | / | / | / | / | 1.4* | / | 0.011[42 µM] | i
C[C@H](CO)N1C[C@H](C)[C@H](CN(C)C(=O)CN(C)C)Oc2ncc(-c3ccc(C#N)cc3)cc2C1=O | / | / | / | / | 0 | / | / | /
O=C(N/N=C/c1ccncc1)c1cccc(NC(=O)c2ccc(Cl)cc2)c1 | 97 | -3 | 7 | 2 | 2.4* | 24 | 0.066 | i
CN1C(=O)c2cc(NC(=O)Nc3ccccc3)ccc2OC[C@H]2O[C@@H](CC(=O)NC3CCC3)CC[C@H]21 | / | / | / | / | 0 | / | / | /
O=C([C@H]1N[C@H]2c3ccc(-c4ccccc4F)c(=O)n3C[C@H]2[C@@H]1CO)N1CCc2ccccc2C1 | / | / | / | / | 0 | / | / | /
Cc1ccc(C(=O)CSc2nc3cc(S(=O)(=O)N4CCOCC4)ccc3o2)cc1 | 86 | 0 | 6 | -3 | / | 9 | / | /
COc1ccc(NC(=O)N(C)C[C@@H]2OCCCC[C@H](C)Oc3ccc(NC(=O)NC(C)C)cc3C(=O)N([C@H](C)CO)C[C@@H]2C)cc1 | / | / | / | / | 0 | / | / | /
O=C(N/N=C/c1ccc(O)c(O)c1)N/N=C/c1ccc(O)c(O)c1 | 98 | -2 | -1 | 0 | 1.4* | 5 | 0.13 | i
CN1C(=O)c2cc(NC(=O)c3cccc(F)c3)ccc2OC[C@@H]2O[C@@H](CC(=O)Nc3ccccc3)CC[C@@H]21 | / | / | / | / | 0 | / | / | /
O=C(Nc1nc(-c2ccccn2)cs1)c1cccc(S(=O)(=O)N2CCOCC2)c1 | 98 | -4 | 9 | 2 | 1.5* | -7 | -0.095 | i
COCC(=O)Nc1ccc2c(c1)OC[C@@H](C)N(C)C[C@H](C)[C@@H](OC)CN(C)C2=O | / | / | / | / | 31* | / | 0.094 | i
Cc1cccc(Cn2ncc(Cl)c(Cl)c2=O)c1 | 99 | -3 | -16 | -3 | 39* | 26 | 0.012 | i
O=C(C[C@H]1C[C@@H]2c3cc(NC(=O)NC4CCCC4)ccc3O[C@@H]2[C@H](CO)O1)NCc1ccc2c(c1)OCO2 | / | / | / | / | 1.9* | / | -0.076 | i
COc1cc(NC(=O)C2CCC(CNS(=O)(=O)c3csc(C(N)=O)c3)CC2)cc(OC)c1 (stereo not given) | 102 | -3 | -11 | -2 | 1.8* | 4 | -0.31 | i
Cc1noc(C)c1NC(=O)Nc1ccc2c(c1)C(=O)N(C)[C@H]1CC[C@H](CC(=O)N[C@@H]3CCN(Cc4ccccc4)C3)O[C@@H]1CO2 | / | / | / | / | 1.8* | / | -0.025 | i
COc1cccc(S(=O)(=O)N(C)C[C@@H]2OCc3ccccc3-c3ccccc3C(=O)N([C@@H](C)CO)C[C@@H]2C)c1 | / | / | / | / | 0 | / | / | /
CCN(CC(=O)Nc1ccc(NC(C)=O)cc1)CC(=O)Nc1ccc(Cl)c(Cl)c1 | 99 | -1 | 1 | 0 | 0 | -9 | / | /
Cc1cccc(NC(=O)CN2C(=O)N/C(=C/c3cc(C)n(-c4ccncc4)c3C)C2=O)c1 | 91 | -1 | 4 | 2 | 0 | 20 | / | /
